Test results taken from PMC10749586 (Nature, 2023).
Read-outs that look alike come from different tables or passages of the source.

Columns and labels:
KARPAS422 cells [1] = test: Cell viability; assay type: cell-based, human; conditions: for fold less-effective cell killing than TCIP1: JQ1 and BI3812 added separately or together, 72 h
DLBCL cell lines = test: Cell viability; assay type: cell-based, human; conditions: titrated against constant TCIP1 that kills 50–95% of cells within 72 h
[2] = system: MYC, p21, FOXO3, BCL6, BRD4 protein levels; conditions: BET/BRD4 inhibitor; cited from earlier work
[3] = biological target: BRD4(BD1)-TCIP1-BCL6(BTB) ternary complex (Homo sapiens, UniProt O60885+P41182, C67R/C84N/C8Q); test: Biolayer interferometry of ternary complex; assay type: binding
How it was run: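 Biolayer interferometry used biotinylated BCL6(BTB)-AviTag (100 nM) loaded on streptavidin tips. Wells held tag-cleaved BRD4(BD1) (50 µM, excess) with test compound titrated from 5.5 nM to 12 µM, at 25 °C. Steps were 300 s association, 300 s dissociation and 30 s baseline. Off-rate came from dissociation curves at 7–8 doses, n = 3 independent replicates, mean ± s.d.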

SUDHL5 cells = test: Cell viability in SUDHL5 cells with or without serum starvation; assay type: cell-based, human
How it was run: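 SUDHL5 cells were arrested in G0/G1 by serum starvation, or left unstarved, before test compound addition. Viability was read with PrestoBlue resazurin reagent (1.5 h, fluorescence 560/590 nm). Signal was background-subtracted and normalized to DMSO-treated cells. n = 3 biological replicates, mean ± s.d.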

[4] = system: primary human tonsillar lymphocytes; test: Cell viability of primary human tonsillar lymphocytes; assay type: cell-based; conditions: read-out: EC50 of cell viability, 72 h
KARPAS422 cells [5] = test: Cell cycle and TUNEL analysis; assay type: cell-based, human; conditions: cell-cycle analysis with TUNEL; 100 nM, 24 h
KARPAS422 cells [6] = test: Annexin V apoptosis assay; assay type: cell-based, human
How it was run: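 KARPAS422 cells (500,000, plated at 1 M ml−1) were exposed to test compound for the stated times and doses, then harvested on ice and washed twice. They were stained with 7-AAD plus FITC-annexin V for 15 min at room temperature and read immediately by flow cytometry. Gates came from single-stain and no-stain controls. Kinetics used 2–6 biological replicates, mean ± s.d.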

[7] = system: MYC, p21, FOXO3, BCL6, BRD4 protein levels; test: Western blots of target proteins in DLBCL cells; assay type: cell-based, human
How it was run: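 Cells plated at 1 M ml−1 were treated with test compound (e.g., 20 h in KARPAS422). Two million cells were lysed on ice in RIPA (pH 8, 1% SDS, 1 mM DTT) with benzonase for 20 min. Lysates were cleared at 14,000g for 10 min at 4 °C and quantified by Bradford. Immunoblots probed BCL6, BRD4, BCL2, p53, MYC, FOXO3 and p21, with GAPDH as loading control.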

[8] = system: KARPAS422 cells gene expression; test: RNA sequencing in KARPAS422 cells; assay type: cell-based, human
[9] = system: BRD4 / Pol II / H3K27ac chromatin occupancy; test: ChIP-seq; assay type: cell-based, human
How it was run: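 KARPAS422 cells (30 million) received test compound or DMSO, then were crosslinked with 1% formaldehyde for 12 min and quenched with 0.125 M glycine. Nuclei were prepared and immunoprecipitated overnight at 4 °C. Chromatin input was 50 µg for Pol II Ser2/Ser5 phos and 25 µg for H3K27ac, with Drosophila spike-in. Differential peaks: Wald test, Benjamini–Hochberg, padj ≤ 0.05, |log2| ≥ 0.5.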

BRD4(BD1) = BRD4(BD1) (Homo sapiens, UniProt O60885); test: ITC binary titration, TCIP1 and BRD4; assay type: binding; conditions: read-out: Kd of BRD4-TCIP1 (binary)
OCILY19 cells = test: Cell viability of OCILY19 cells; assay type: cell-based, human; conditions: OCILY19, no detectable BCL6
[10] = Mouse tolerability and pharmacokinetic study; assay type: in vivo; conditions: 10 mg kg^−1 i.p. once daily for 5 days, C57BL/6 mice
BCL6 reporter = BCL6 reporter assay in KARPAS422 cells; assay type: cell-based, human; conditions: read-out: EC50 of BCL6 reporter activation, 8 h
How it was run: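 KARPAS422 cells were lentivirally transduced with the BCL6 reporter construct and selected. They were then treated with test compound for 8 h, washed in 2.5% FBS/PBS, stained with 7-AAD (1:250 v/v) for live/dead and analysed by flow cytometry. A GFP-positive gate was set from non-transduced cells. The FITC histogram area past threshold, over live cells, was normalized to DMSO.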

[11] = 2 h, 10 nM, out of 51,678 consensus peaks

CNC(=O)COc1cc2cc(Nc3nc(N4CCC(C(=O)N(C)C)CC4)ncc3Cl)cc(OC)c2n(C)c1=O [BI3812]
fold less-effective cell killing than TCIP1 (KARPAS422 cells [1]): 100–1,000 fold
rescue of TCIP1-induced cell death by competitive titration (DLBCL cell lines): prevented death by TCIP1

Cc1sc2c(c1C)C(c1ccc(Cl)cc1)=N[C@@H](CC(=O)OC(C)(C)C)c1nnc(C)n1-2 [JQ1]
drug level at which MYC expression is reduced [2]: 500 nM
fold less-effective cell killing than TCIP1 (KARPAS422 cells [1]): 100–1,000 fold
rescue of TCIP1-induced cell death by competitive titration (DLBCL cell lines): prevented death by TCIP1

CNC(=O)COc1cc2cc(Nc3nc(N4CCC(C(=O)NCCCCCCCNC(=O)C[C@@H]5N=C(c6ccc(Cl)cc6)c6c(sc(C)c6C)-n6c(C)nnc65)CC4)ncc3Cl)cc(OC)c2n(C)c1=O [TCIP1]
off-rate of ternary complex [3]: 26 ms^−1
EC50 (SUDHL5 cells; read-out: EC50 of cell viability after G0/G1 arrest, SUDHL5, serum starvation): 0.25 nM
EC50 (SUDHL5 cells; read-out: EC50 of cell viability without arrest, SUDHL5, no serum starvation): 3.2 nM
EC50 [4]: ~210 nM
cell-cycle effect (KARPAS422 cells [5]): induced both a G1/S and G2/M block in the cell cycle
time to detectable apoptosis (KARPAS422 cells [6]): 4 to 8 h
time to FOXO3 activation ([7]; 10 nM): ≤ 2 h
effect on BRD4 protein levels ([7]; 20 h, KARPAS422): did not change substantially
time to reduction of MYC protein levels ([7]; after addition of drug): ≤ 2 h
concentration from which MYC levels are reduced ([7]; western blot, DLBCL cells): less than 1 nM
concentration that activates FOXO3 ([7]; western blot, DLBCL cells): 0.5 nM
concentration inducing the BCL6L isoform ([7]; western blot, Fig. 4k): ≤ 1 nM
EC50 (KARPAS422 cells [1]; read-out: EC50 of cell viability, KARPAS422, 72 h after addition of drug): 1.3 nM
number of genes induced at early timepoints ([8]; 10 nM, 1, 2 and 4 h, KARPAS422): approximately 140 genes
number of genes with increased expression ([8]; 10 nM, 20 h, KARPAS422): 1,654 genes
number of genes with reduced expression ([8]; 10 nM, 20 h, KARPAS422): 1,347 genes
time to upregulation of the long isoform of BCL6 mRNA ([8]; RT-qPCR, 10 nM): 1 to 2 h
H3K27ac peaks decreased [9, 11]: 70 peaks
H3K27ac peaks increased [9, 11]: 126 peaks
increase of BRD4 binding over genomic BCL6-binding sites ([9]; ChIP-seq): 50%
BRD4 levels increase at promoters of upregulated genes ([9]; ChIP-seq, 1 h of TCIP1 addition): approximately 150%
Kd (BRD4(BD1)): 5080 nM
response in cell viability (OCILY19 cells): little or no response compared with controls
body weight change [10]: no significant changes in mouse body weight
histology (haematoxylin and eosin) of lung and spleen [10]: did not reveal noticeable abnormalities
EC50 (BCL6 reporter): 5 nM
